From PubChem BioAssay
Sampled rows, rich in hits. Any-hit rate of the full collection: about 11%.
D1 mod = allosterically modulates the human D1 dopamine receptor; P21728; HEK293 D1, CRE-luciferase, dopamine EC30 potentiation; actives deviate in either direction; B-score at 10 µM; 5.9% of 58,000 active; AID 641;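 active = luminescence count or its row- and column-corrected plate score outside the 99.7% band of the plate's sample wells, on either side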
S1P3 agonist = agonists of human S1P3 receptor; Q99500; S1P3 NFAT-BLA reporter cells, agonism, FRET ratio; relative to 1 µM S1P, basal subtracted; activation, % at 4.5 µM; 0.1% of 60,000 active; AID 373;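 active = activation above the screen-wide mean plus 3 SD, cut at about 4.5% in these data, passing the limit was not always enough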
Target sequence (Q99500 whole entry, looked up): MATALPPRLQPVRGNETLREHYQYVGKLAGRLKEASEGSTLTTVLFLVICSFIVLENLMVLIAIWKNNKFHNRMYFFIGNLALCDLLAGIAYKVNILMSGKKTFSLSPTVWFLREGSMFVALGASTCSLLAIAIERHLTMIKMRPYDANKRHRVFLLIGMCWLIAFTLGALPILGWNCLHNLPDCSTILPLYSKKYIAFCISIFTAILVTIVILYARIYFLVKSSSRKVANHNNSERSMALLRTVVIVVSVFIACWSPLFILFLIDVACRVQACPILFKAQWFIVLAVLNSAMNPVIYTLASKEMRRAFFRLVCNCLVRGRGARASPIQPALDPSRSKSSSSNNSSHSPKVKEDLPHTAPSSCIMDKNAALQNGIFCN
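material = human S1P3 NFAT-BLA reporter CHO cells | schedule = 4 h compound at 37 °C, 2 h substrate at RT | measured by = fluorescent BLA substrate, ex 405 nm, em 460/535 nm ratio | controls = 1 µM S1P reference | replication = primary once, confirmation triplicate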
S1P1 ag pot = S1P1 (human) agonism or agonism potentiation. S1P1 CRE-bla cells, forskolin, beta-lactamase FRET, potentiator mode; S1P1 agonist co-added at EC20, 2 nM; 100% = saturating reference agonist, 0% = basal. activation, % at 9.5 µM. 0.57% of 56,000 active. P21453;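 active = activation above a cutoff set at the mean activation of all tested compounds plus 3 SD, cut at about 54% in these data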;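 note: forskolin at 4 µM as EC80 and the EC20 agonist is SEW2871; 100% = SEW2871 at its EC100 plus forskolin at EC80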
M1 ag = activates the M1 muscarinic receptor; B-score at 10 µM; CHO-M1 cells, Fluo-4 calcium fluorescence, agonist mode; stronger effect = higher value; 3% of 64,000 active;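 active = fluorescence rise, raw or as B-score row- and column-corrected plate score, outside the 99.7% band of its plate's samples, either direction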
M1 antag = M1 muscarinic receptor (rat) antagonism. P08482. CHO-M1 cells, Fluo-4 calcium, ACh EC80 antagonist mode; stronger effect = lower value. B-score at 10 µM. 3.4% of 64,000 active;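 active = calcium fluorescence response, raw or row-and-column corrected B-score, differing from the plate sample mean either way at a set confidence level, mostly lower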
M1 agonist conf = confirmation of rat M1 muscarinic receptor agonists. shares compounds with M1 ag. AID 1488. 19% of 1,700 active. CHO-M1 cells, Fluo-4 calcium fluorescence, agonist mode; actives lie on both sides. fluorescence change (max-min) at 10 µM;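 active = fluorescence change differs from the solvent-only DMSO control mean at a set confidence level in both duplicate runs; inconclusive = differs from solvent-only control mean in just one of two runs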;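 note: an EC20 dose of acetylcholine follows compound addition during the same imaging run; raw fluorescence intensity difference in instrument units with no normalization to controls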
M4 agonist ctr = rat M4 muscarinic agonism, M1 counter-screen; AID 1741; shares compounds with M1 ag; CHO M4/Gqi5 cells, Fluo-4 calcium fluorescence, agonist mode; actives lie on both sides; 9% of 1,700 active; fluorescence change (max-min) at 10 µM;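 active = fluorescence change differing from the plate's solvent-only control wells at 99.7% confidence in both duplicates, whether higher or lower; inconclusive = differs from solvent controls in only one of two duplicates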
An asterisk follows results filed as active; ? = inconclusive; . = no result given.

SMILES	D1 mod	S1P3 agonist	S1P1 ag pot	M1 ag	M1 antag	M1 agonist conf	M4 agonist ctr
COc1ccc(-c2cc(C(F)(F)F)nc(N3CCCCCC3)n2)cc1	.	.	.	4.6*	0.23	-3.6	?
COc1ccc(Nc2ccnc3ccccc23)cc1	-3.7*	-1	50	14*	-2*	63	-21
Cc1cccc2cc(COC(=O)c3ccccn3)c(=O)[nH]c12	-0.76	1	0	-0.0041	0.72	.	.
O=C(CCN1C(=O)C2C3C=CC(C3)C2C1=O)Nc1ccc(F)cc1 (centres undefined)	-1.2	0	-6	-0.043	-1.5	.	.
Cc1[nH]c2ccc(-c3nnc(SCC(=O)N4CCCc5ccccc54)o3)cc2c1C	0.035	0	-1	45*	-1.1	?	-41
CCOC(=O)C1CCN(c2ncnc3c2cnn3-c2ccc(OC)cc2)CC1	.	0	-6	0.42	-0.56	.	.
CCOC(=O)C1CCCN(c2nc(C)nc3c2oc2ccccc23)C1 (centres undefined)	.	.	.	1.8*	0.57	-8.2	-29
CC(NC(=O)CSc1ncccn1)c1ccccc1 (centres undefined)	0.43	-1	-7	-0.2	0.43	.	.
CCN1CCc2c(C#N)c(N3CCCCC3)nc(NCc3ccccc3)c2C1	-0.024	-5	-21	-2.5	-0.46	.	.
COCCCNC(CC(=O)Nc1ccccc1C(=O)OC)C(=O)O (centres undefined)	-0.6	0	5	0.19	-0.26	.	.
CCOC(=O)c1cc(C)n(-n2cnnc2)c1C	0.0073	-1	6	0.22	0.49	.	.
CCOC(=O)c1c(NC(=O)c2ccn(CC)n2)sc2c1CCCC2	1.4	-1	-4	-0.74	0.0014	.	.
CCOC(=O)CSC1=C(C#N)C(c2ccc(Cl)cc2)CC(=O)N1 (centres undefined)	3.5	0	-11	3*	0.98	-14	?
CN(C)/C=c1\sc2c(C#N)cc(C(=O)c3ccc(Br)cc3)n2c1=O	1.2	.	.	75*	0.23	278*	714*
COc1ccc(NC(=O)CCc2nc(-c3ccccc3F)no2)cc1	-0.048	-2	12	-2.3	0.18	.	.
CCCS(=O)(=O)N1CCN(CC2CC3C=CC2C3)CC1 (centres undefined)	0.47	7	-8	3.1*	0.59	-9.9	?
COC(=O)c1ccccc1NC(=O)COC(=O)c1ccc(C)c(NC(=O)c2ccco2)c1	0.039	1	-15	5.3*	-0.82	-12	?
O=C(c1cc2ccccc2oc1=O)N(Cc1ccc2c(c1)OCO2)Cc1ccco1	.	-1	-2	5*	-1.9	-13	?
Cc1cc(=O)oc2cc(OCc3ccc(S(=O)(=O)N4CCOCC4)cc3)ccc12	0.75	-2	4	-0.34	0.26	.	.
O=C(NCc1ccncc1)C12CC3CC(CC(C3)C1)C2	0.95	0	11	-0.11	0.66	.	.
COc1ccc(CCNC(=O)C2CCN(S(=O)(=O)c3cnc[nH]3)CC2)cc1OC	0.061	-1	11	-0.53	0.21	.	.
C=CCOc1c(CNc2nccs2)cccc1OCC	-0.96	2	-22	0.42	1.1	.	.
c1ccc(-c2nnc3sc(-c4ccncc4)nn23)cc1	1.8	0	-18	0.5	-0.013	.	.
COc1ccc(C2C=C(c3ccccc3)Nc3ncnn32)cc1 (centres undefined)	-0.028	0	-13	9.7*	-0.49	86*	70
Cc1nc(NC(C)c2ccccc2)c2oc3ccccc3c2n1 (centres undefined)	1.5	-1	69	3.3*	-0.25	-22	-20
SMILES	D1 mod	S1P3 agonist	S1P1 ag pot	M1 ag	M1 antag	M1 agonist conf	M4 agonist ctr
Cc1cc(C)n(CC(O)CN2c3ccccc3Sc3ccccc32)n1 (centres undefined)	0.38	0	-14	-1.1	-0.91	.	.
Cc1nc(SCc2c(F)cccc2Cl)c2c(=O)n(C)c(=O)n(C)c2n1	4.9	-1	-9	-0.54	-0.017	.	.
CCOc1ccc(CC(=O)NCc2cn3c(C)csc3n2)cc1	1.2	-1	2	3.4*	0.34	?	?
O=C(Cn1nnc(-c2ccccc2F)n1)Nc1ccc(C(=O)N2CCOCC2)cc1	-1.1	-2	-9	-0.97	0.65	.	.
Clc1ccc(-n2ncc3c(NCC4CCCO4)ncnc32)cc1 (centres undefined)	-3.6*	-2	-25	3.4*	-0.31	?	-53
COc1ccc2nc(N3CCC(C)CC3)c(C#N)cc2c1	0.9	1	17	4*	-1.1	22	?
CN(C)c1ccc(/C=C/c2cc[n+]([O-])cc2)cc1	-0.42	-1	20	247*	0.23	876*	895*
CC(C)c1nnc(NC(=O)c2ccc(S(=O)(=O)N3CCOCC3)cc2)s1	-0.023	1	4	-3.1*	-0.23	?	?
CCOc1ccccc1NC(=O)c1cnc2n(c1=O)CCS2	.	-1	-1	-0.4	-0.32	.	.
O=C(CN1C(=O)CCC1=O)Nc1nc(-c2ccc(Cl)s2)cs1	-0.75	0	14	0.25	-0.31	.	.
CCN1CCN(c2cc(C)c3cc(NC(=O)c4ccc(Br)o4)ccc3n2)CC1	-2.5*	.	.	3*	-4.4*	-4	-52
COc1ccccc1C(=O)N(Cc1ccco1)C1CCS(=O)(=O)C1 (centres undefined)	0.47	0	8	-1.2	0.18	.	.
O=C(OCC(=O)N1CCN(C(=O)c2ccco2)CC1)c1cn(-c2ccccc2)nc1-c1ccccc1	0.063	0	24	4.5*	-0.4	?	-51
Cc1cnc(-c2nnc(N(C)C(=O)C3CCCO3)s2)cn1 (centres undefined)	-0.33	0	3	-1.7*	-0.23	-23	-25
CC(=O)Nc1cccc(NC(=O)C2CC(=O)N(c3ccc(C)cc3)C2)c1 (centres undefined)	-0.028	1	7	3.1*	0.85	-19	-53
CCOc1cc(C(=O)Nc2ccc(N3CCN(S(C)(=O)=O)CC3)cc2)cc(OCC)c1OCC	0.73	0	.	0.01	0.055	.	.
CCOc1ccccc1N(CC(=O)N1CCOCC1)S(=O)(=O)c1ccc(SC)cc1	1.9	2	-1	0.36	-0.43	.	.
CCC(=O)c1ccc(OCC(O)Cn2cnc3ccccc32)cc1 (centres undefined)	.	-1	6	-1.6	-0.013	.	.
COc1cc(NC(=O)c2cc(OC)c(OC)c(OC)c2)c(OC)cc1NC(=O)CN1CCCCC1	-3.3*	-1	-4	3.9*	-0.17	?	-47
